# In ChEMBL document CHEMBL4190346, “Structure-based design, synthesis, and biological evaluation of withaferin A-analogues as potent apoptotic inducers” (Eur J Med Chem, 2017):
# Calls of active or inactive are those of the source. The calls are words filed in the database; no cut-off is given here.
# Tests used:
# [1] = system: MCF7; experiment: Cytotoxicity against human MCF7 cells assessed as reduction in cell viability using compound addition to cell culture cells in log phase of growth and incubated for 48 hrs by MTT assay; assay type: functional, cell-based; conditions: Homo sapiens, MCF7, 48 h; read-out: IC50
# [2] = system: HeLa; experiment: Induction of apoptosis in human HeLa cells assessed as increase in caspase-3 activity by measuring pNA release level at 8 uM incubated for 4 hrs using c-DEVD-pNA substrate by colorimetric assay; assay type: functional
# Method in brief: (§1)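 HeLa cells in DMEM with 10% FBS were exposed for 4 h (fixed 24 or 32 level for 8 h). Staurosporine for 4 h served as the positive control. Cells were lysed at 4 °C for 10 min and centrifuged, and supernatant protein was measured by Bradford. Caspase-3 activity was read colorimetrically as nmol pNA/min/mL, with treated/untreated OD ratios. Values are means ± SD of three independent experiments in triplicate.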
# [3] = system: HeLa; experiment: Induction of apoptosis in human HeLa cells assessed as increase in caspase-3 activity by measuring pNA release level at 16 uM incubated for 4 hrs using c-DEVD-pNA substrate by colorimetric assay; assay type: functional; method in brief: as §1
# [4] = system: HeLa; experiment: Induction of apoptosis in human HeLa cells assessed as increase in caspase-3 activity by measuring pNA release level at 24 uM incubated for 4 hrs using c-DEVD-pNA substrate by colorimetric assay; assay type: functional; method in brief: as §1
# [5] = system: HeLa; experiment: Induction of apoptosis in human HeLa cells assessed as reduction in cellular adhesion at 32 uM incubated for 4 hrs by light microscopy
# [6] = system: MCF7; experiment: Ratio of IC50 for cytotoxicity against human MCF7 cells using compound addition to cell culture cells in lag phase of growth and incubated for 48 hrs by MTT assay to IC50 for cytotoxicity against human MCF7 cells using compound addition to cell culture cells in log phase of growth and incubated for 48 hrs by MTT assay; assay type: functional
# [7] = system: A549; experiment: Cytotoxicity against human A549 cells assessed as reduction in cell viability using compound addition to cell culture cells in lag phase of growth and incubated for 48 hrs by MTT assay; assay type: functional, cell-based; conditions: Homo sapiens, A549, 48 h; read-out: IC50
# [8] = system: HeLa; experiment: Cytotoxicity against human HeLa cells assessed as reduction in cell viability using compound addition to cell culture cells in lag phase of growth and incubated for 48 hrs by MTT assay; assay type: functional, cell-based; conditions: Homo sapiens, HeLa, 48 h; read-out: IC50
# [9] = system: HeLa; experiment: Induction of apoptosis in human HeLa cells assessed as increase in caspase-3 activity by measuring pNA release level at 32 uM incubated for 4 hrs using c-DEVD-pNA substrate by colorimetric assay; assay type: functional; method in brief: as §1
# [10] = system: MCF7; experiment: Cytotoxicity against human MCF7 cells assessed as reduction in cell viability using compound addition to cell culture cells in lag phase of growth and incubated for 48 hrs by MTT assay; assay type: functional, cell-based; conditions: Homo sapiens, MCF7, 48 h; read-out: IC50
# [11] = system: HeLa; experiment: Cytotoxicity against human HeLa cells assessed as reduction in cell viability using compound addition to cell culture cells in log phase of growth and incubated for 48 hrs by MTT assay; assay type: functional, cell-based; conditions: Homo sapiens, HeLa, 48 h; read-out: IC50
# [12] = system: HeLa; experiment: Induction of apoptosis in human HeLa cells assessed as reduction in cellular integrity at 32 uM incubated for 4 hrs by light microscopy
# [13] = system: A549; experiment: Cytotoxicity against human A549 cells assessed as reduction in cell viability using compound addition to cell culture cells in log phase of growth and incubated for 48 hrs by MTT assay; assay type: functional, cell-based; conditions: Homo sapiens, A549, 48 h; read-out: IC50
# [14] = system: Vero; experiment: Cytotoxicity against African green monkey Vero cells assessed as reduction in cell viability using compound addition to cell culture cells in lag phase of growth and incubated for 48 hrs by MTT assay; assay type: cell-based, Chlorocebus sabaeus; conditions: Chlorocebus sabaeus, Vero, 48 h; read-out: IC50
# [15] = system: HeLa; experiment: Induction of apoptosis in human HeLa cells assessed as increase in caspase-3 activity by measuring pNA release level at 12 uM incubated for 4 hrs using c-DEVD-pNA substrate by colorimetric assay; assay type: functional; method in brief: as §1
# [16] = system: Vero; experiment: Cytotoxicity against African green monkey Vero cells assessed as reduction in cell viability using compound addition to cell culture cells in log phase of growth and incubated for 48 hrs by MTT assay; assay type: cell-based, Chlorocebus sabaeus; conditions: Chlorocebus sabaeus, Vero, 48 h; read-out: IC50
# [17] = system: HeLa; experiment: Induction of cell cycle arrest in human HeLa cells assessed increase in subG1 phase accumulation at 24 uM incubated for 12 hrs by 33342 propidium iodide based flow cytometry relative to untreated control; assay type: functional
# [18] = system: HeLa; experiment: Induction of apoptosis in human HeLa cells assessed increase in apoptotic nuclei formation at 8 uM incubated for 12 hrs by Hoechst 33342 staining based fluorescence microscopy; assay type: functional
# [19] = system: HeLa; experiment: Induction of apoptosis in human HeLa cells assessed as […] by measuring pNA release level at 32 uM incubated for 8 hrs using c-DEVD-pNA substrate by colorimetric assay; assay type: functional, cell-based; method in brief: as §1
# [20] = system: HeLa; experiment: Induction of apoptosis in human HeLa cells assessed increase in DNA fragmentation at 16 uM incubated for 12 hrs by ethidium bromide staining based agarose gel electrophoresis; assay type: functional, cell-based
# Method in brief: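 HeLa cells were incubated with the compounds at varying concentrations for 12 or 24 h. Controls were DMSO (solvent) and staurosporine 2 µM (positive). Adherent and floating cells were pooled, centrifuged at 500 g and washed twice in cold PBS. Genomic DNA was extracted with a kit, run on 1.8% agarose, stained with ethidium bromide and viewed under UV.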
# [21] = system: HeLa; experiment: Induction of apoptosis in human HeLa cells at 12 uM incubated for 4 hrs by annexin V and propidium iodide staining based flow cytometry; assay type: functional, cell-based
# [22] = system: HeLa; experiment: Induction of apoptosis in human HeLa cells at 10 uM incubated for 4 hrs by annexin V and propidium iodide staining based flow cytometry; assay type: functional, cell-based
# [23] = system: HeLa; experiment: Induction of apoptosis in human HeLa cells assessed as increase in caspase-3 activity by measuring pNA release level at 24 uM incubated for 8 hrs using c-DEVD-pNA substrate by colorimetric assay; assay type: functional; method in brief: as §1
# [24] = system: HeLa; experiment: Induction of apoptosis in human HeLa cells assessed increase in phosphatidylserine externalization at 2 uM incubated for 4 hrs by annexin V and propidium iodide staining based flow cytometry; assay type: functional, cell-based
# [25] = system: HeLa; experiment: Induction of cell cycle arrest in human HeLa cells assessed increase in hypoploid phase accumulation at 24 uM incubated for 12 hrs by […] propidium iodide based flow cytometry relative to untreated control; assay type: functional
# [26] = system: HeLa; experiment: Induction of cell cycle arrest in human HeLa cells assessed accumulation at G2/M phase at 16 uM incubated for 24 hrs by 33342 propidium iodide based flow cytometry relative to untreated control; assay type: functional; conditions: in the assay text read “accumulation at sub-G1 phase” for “accumulation at G2/M phase”
# Method in brief: (§2)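 HeLa cells (1–2 × 10^6 per well) were exposed for 12 h at 24 µM, or at 16 µM over a time course. Adherent and floating cells were pooled, washed in ice-cold PBS, and fixed/permeabilized overnight in ice-cold 70% ethanol. DNA was stained with propidium iodide and G1, G2/M and sub-G1 (hypoploid) fractions were read by flow cytometry. Results are from ≥3 independent experiments in triplicate.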
# [27] = system: HeLa; experiment: Induction of cell cycle arrest in human HeLa cells assessed increase in subG1 phase accumulation at 16 uM by 33342 propidium iodide based flow cytometry relative to untreated control; assay type: functional; conditions: TDE = time-dependent effect; method in brief: as §2
# [28] = system: HeLa; experiment: Induction of cell cycle arrest in human HeLa cells assessed increase in subG1 phase accumulation at 24 uM incubated for 12 hrs by 33342 propidium iodide based flow cytometry relative to Withaferin A; assay type: functional; method in brief: as §2
# [29] = system: HeLa; experiment: Induction of cell cycle arrest in human HeLa cells assessed reduction in G2/M phase accumulation at 16 uM by 33342 propidium iodide based flow cytometry relative to untreated control; assay type: functional; conditions: TDE = time-dependent effect; method in brief: as §2
# [30] = system: HeLa; experiment: Induction of early apoptosis in human HeLa cells at 4 uM incubated for 1 hr by annexin V and propidium iodide staining based flow cytometry; assay type: functional, cell-based
# [31] = Selectivity index, ratio of IC50 for African green monkey Vero cells to IC50 for human HeLa cells; assay type: toxicity; conditions: Vero cells and HeLa cells, read-out: Ratio IC50
# [32] = system: HeLa; experiment: Induction of late apoptosis in human HeLa cells at 8 uM incubated for 1 hr by annexin V and propidium iodide staining based flow cytometry; assay type: functional, cell-based
Compound,IC50 [1],Activity [2],Activity [3],Activity [4],Ratio IC50 [6],IC50 [7],IC50 [8],Activity [9],IC50 [10],IC50 [11],IC50 [13],IC50 [14],Activity [15],IC50 [16],fold change (FC) [17],Activity [18],Activity [19],Activity [20],further results
CC1=C(COC(=O)c2ccccc2)C(=O)O[C@@H]([C@@H](C)[C@H]2CC[C@H]3[C@@H]4C[C@H]5O[C@]56C(=O)C=CC(=O)[C@]6(C)[C@H]4CC[C@]23C)C1,1.1 µM,0.65 nmol/min/mL,0.67 nmol/min/mL,1.05 nmol/min/mL,>3,3.2 µM,2.6 µM,0.61 nmol/min/mL,5.4 µM,1.9 µM,2.3 µM,3.1 µM,0.4 nmol/min/mL,0.7 µM,,,,,Activity [5]: Active; Activity [12]: Active
CC1=C(COC(=O)C(C)(C)C)C(=O)O[C@@H]([C@@H](C)[C@H]2CC[C@H]3[C@@H]4C[C@H]5O[C@]56[C@@H](O)C=CC(=O)[C@]6(C)[C@H]4CC[C@]23C)C1,0.4 µM,0.26 nmol/min/mL,0.78 nmol/min/mL,1.04 nmol/min/mL,,1.8 µM,0.8 µM,0.93 nmol/min/mL,0.3 µM,1.7 µM,2.1 µM,0.4 µM,0.61 nmol/min/mL,0.5 µM,4 - 6,28%,Active,Active,Activity [21]: Active
CCCC(=O)OCC1=C(C)C[C@H]([C@@H](C)[C@H]2CC[C@H]3[C@@H]4C[C@H]5O[C@]56C(=O)C=CC(=O)[C@]6(C)[C@H]4CC[C@]23C)OC1=O,2.8 µM,,,,>3,6.7 µM,8.3 µM,,11.5 µM,7.9 µM,4.3 µM,3.8 µM,,2.1 µM,,,,,
CC1=C(COC(=O)C(C)(C)C)C(=O)O[C@@H]([C@@H](C)[C@H]2CC[C@H]3[C@@H]4C[C@H]5O[C@]56[C@@H](OC(=O)C(C)(C)C)C=CC(=O)[C@]6(C)[C@H]4CC[C@]23C)C1,1.2 µM,0.26 nmol/min/mL,0.28 nmol/min/mL,0.54 nmol/min/mL,,4.1 µM,0.9 µM,0.63 nmol/min/mL,0.6 µM,2.4 µM,4.6 µM,0.4 µM,0.25 nmol/min/mL,0.5 µM,4 - 6,15%,Active,Active,Activity [22]: Active
CC1=C(CO)C(=O)O[C@@H]([C@@H](C)[C@H]2CC[C@H]3[C@@H]4C[C@H]5O[C@]56[C@@H](O)C=CC(=O)[C@]6(C)[C@H]4CC[C@]23C)C1 [WITHAFERIN A],1.3 µM,0.35 nmol/min/mL,0.47 nmol/min/mL,0.55 nmol/min/mL,2.8,,,1.12 nmol/min/mL,,6.3 µM,10.1 µM,,0.41 nmol/min/mL,6.6 µM,4 - 6,,,,Activity [23]: 0.6 to 1.9 nmol/min/mL; Activity [24]: Active; Activity [25]: 11.3%
CC(=O)OCC1=C(C)C[C@H]([C@@H](C)[C@H]2CC[C@H]3[C@@H]4C[C@H]5O[C@]56[C@@H](OC(C)=O)C=CC(=O)[C@]6(C)[C@H]4CC[C@]23C)OC1=O,,0.33 nmol/min/mL,0.5 nmol/min/mL,1.06 nmol/min/mL,,,,0.68 nmol/min/mL,,,,,0.42 nmol/min/mL,,,,,Active,
CC1=C(COC(=O)c2ccccc2)C(=O)O[C@@H]([C@@H](C)[C@H]2CC[C@H]3[C@@H]4C[C@H]5O[C@]56[C@@H](O)C=CC(=O)[C@]6(C)[C@H]4CC[C@]23C)C1,0.7 µM,0.32 nmol/min/mL,0.67 nmol/min/mL,1.16 nmol/min/mL,,1 µM,0.8 µM,0.85 nmol/min/mL,0.3 µM,1.6 µM,1.5 µM,0.2 µM,0.52 nmol/min/mL,0.5 µM,4 - 6,28%,,Active,Activity [23]: 1.7 to 2 nmol/min/mL; Activity [26]: 37.8%; Activity [27]: Tde; fold change (FC) [28]: 2; Activity [29]: Tde; Activity [30]: Active; selectivity ratio [31]: 2.5; Activity [32]: Active; Activity [25]: 22.1%
CC1=C(COC(=O)c2ccoc2)C(=O)O[C@@H]([C@@H](C)[C@H]2CC[C@H]3[C@@H]4C[C@H]5O[C@]56[C@@H](O)C=CC(=O)[C@]6(C)[C@H]4CC[C@]23C)C1,1 µM,0.44 nmol/min/mL,0.62 nmol/min/mL,1.01 nmol/min/mL,>3,2.3 µM,2.5 µM,1.63 nmol/min/mL,3 µM,1.1 µM,3.3 µM,2.8 µM,0.68 nmol/min/mL,0.7 µM,,,Active,,
